From PubChem
SENP8 block-1: blocks human SENP8 cleavage of Nedd8 substrate; Q96LD8; recombinant SENP8, Nedd8 substrate fluorescence; inhibition, % at 20 µM; hit rate 0.64% among 360,000; AID 602440; in the data active = inhibition mostly above about 40%, no sharp cut-off; inactive = mostly below about 27%
SENP1 FRET inh: blocks the human SENP1 SUMO protease catalytic domain. Q9P0U3. recombinant SENP1 catalytic domain, CyPet-SUMO1-YPet FRET cleavage. inhibition, % at 10 µM. hit rate 0.21% among 360,000. AID 624204;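 active = inhibition at least 30% at 10 µM, raw YFP signal under a set limit, fluorescence ratio 0.5 to 1.5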;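 note: 0% = enzyme with DMSO and 100% = no enzyme wells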
Target sequence (Q9P0U3 419-644 limits assumed): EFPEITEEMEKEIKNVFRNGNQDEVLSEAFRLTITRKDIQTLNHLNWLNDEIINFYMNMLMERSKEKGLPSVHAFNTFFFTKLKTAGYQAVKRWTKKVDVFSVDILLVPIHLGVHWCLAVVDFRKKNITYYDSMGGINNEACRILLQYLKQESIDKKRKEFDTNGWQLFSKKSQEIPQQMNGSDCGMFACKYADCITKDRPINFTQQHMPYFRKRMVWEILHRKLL
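Compound: 10 µM single point, 0.5% DMSO; Test system: hSENP1 catalytic domain, recombinant; Timing: 50 min reaction at room temperature; Technique: FRET, CFP and YFP emission; Control set: no-enzyme wells low, DMSO-plus-enzyme wells high control.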
SENP8 block-2: inhibitors of human SENP8 protease; Q96LD8; inhibition, % at 10 µM; purified SENP8, Z-RLRGG-aminoluciferin cleavage, luminescence; hit rate 1.2% among 330,000; AID 2540; in the data active = inhibition above about 50%
SENP6 inh: blocks the human protease SENP6; inhibition, % at 10 µM; Recombinant SENP6 catalytic domain, aminoluciferin luminescence; Q9GZR1; hit rate 1.8% among 330,000;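 active = inhibition above about 50% at the single tested dose, limit read from the data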;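 note: plate controls were DMSO wells with enzyme for no effect and DMSO wells lacking enzyme for full effect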
SENP7 block: blocks the human protease SENP7; hit rate 1.5% among 330,000; recombinant SENP7, Z-RLRGG-aminoluciferin luminescence, 40 min; Q9BQF6; inhibition, % at 5 µM;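 active = inhibition above about 50% at the single test dose, limit read from the data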;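 note: plate controls were DMSO with enzyme for no effect and no enzyme buffer wells for full effect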
Target sequence (Q9BQF6 706-1050 limits assumed): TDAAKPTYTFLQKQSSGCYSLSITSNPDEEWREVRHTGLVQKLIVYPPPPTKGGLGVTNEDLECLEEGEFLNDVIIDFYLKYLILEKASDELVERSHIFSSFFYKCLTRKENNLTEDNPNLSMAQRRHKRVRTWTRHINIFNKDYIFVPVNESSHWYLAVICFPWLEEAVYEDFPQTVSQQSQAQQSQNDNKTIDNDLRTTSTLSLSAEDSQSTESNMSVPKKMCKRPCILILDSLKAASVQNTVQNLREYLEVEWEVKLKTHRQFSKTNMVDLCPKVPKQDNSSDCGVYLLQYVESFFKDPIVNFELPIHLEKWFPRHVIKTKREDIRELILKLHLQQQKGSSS
The depositor's hits bear a star; i = inactive; . = not tested or not shown. Hits are enriched below; roughly 2.5% of the tested compounds scored in any of these assays.

SMILES	SENP8 block-1	SENP1 FRET inh	SENP8 block-2	SENP6 inh	SENP7 block
O=C(Nc1nccs1)c1cncc(Br)c1	-26.8	-2.0	-13.9	-7.9	-13.8
O=C1C(Cl)=C(NCCCN2CCOCC2)C(=O)c2ccccc21	64.1*	3.6	.	.	.
Oc1c(N=Nc2nn[nH]n2)ccc2ccccc12	54.6*	12.9	.	.	.
CCN1CCN(CCNC(=O)Cn2c(=O)c3cccn3c3ccc(F)cc32)CC1	-2.6	-1.4	8.0	5.0	1.2
N/C(=N\OC(=O)c1cc(Cl)ccc1Cl)c1ccccn1	11.4	1.2	64.8*	51.3*	75.8*
COc1ccc(-n2c(C)c([N+](=O)[O-])c3ccc(O)c(CN(C)C)c32)cc1	42.5*	0.9	-9.7	-12.4	-7.8
COc1cc(/C=C2/C(=O)N(c3ccc([N+](=O)[O-])cc3)N=C2N2CCOCC2)ccc1O	63.9*	4.5	-1.0	42.3	21.2
COc1ccc(N=Cc2oc3ccc4ccccc4c3c2O)cc1	-58.2	-25.1	-18.5	2.9	-6.9
O=C1C(Cl)=C(NCCCO)C(=O)c2ccccc21	82.8*	-0.2	28.3	41.1	41.3
O=C(NC1CCCCC1)C(c1ccccc1)N(Cc1ccco1)C(=O)c1csnn1 (stereo not drawn)	2.9	1.0	2.8	-12.7	-3.1
O=C(O)c1ccc(-c2nc3ccccc3[nH]2)cc1	-447.8	-0.1	62.5*	75.1*	73.0*
O=C1c2ccccc2-c2c1nc1c([n+]2[O-])CCCC1	41.5*	1.3	-1.8	-0.8	8.6
Cc1cc(=O)oc2cc(NC(=O)c3ccccc3C(=O)O)ccc12	-288.7	-2.1	-2.6	1.4	-3.2
O=C1c2ccccc2C(=O)c2c(NCCCN(CCO)CCO)cccc21	43.7*	5.0	3.7	9.3	-3.0
O=C(NN=Cc1ccccc1Cl)c1ccccc1	20.1	0.6	.	.	.
COC(=O)CSc1ncccc1-c1nc2ccccc2[nH]1	-58.8	-1.8	-13.9	-3.4	-6.0
CC(=O)Oc1cc(O)c2c(=O)c(OC(C)=O)c(-c3ccc(OC(C)=O)c(OC(C)=O)c3)oc2c1	40.2*	50.8*	8.2	3.2	-1.7
Cc1cc(C)c(C#N)c(N2CCN(c3ccccc3F)CC2)n1	-42.9	-16.4	-4.3	-3.0	-4.6
CN(C(=O)Cn1c(=O)oc2ccccc21)C1CCCCC1	10.5	1.4	4.7	-3.9	5.5
O=C1c2ccccc2C(=O)c2c1oc(C(F)(F)F)c2C(=O)c1ccccc1	72.8*	1.8	59.2*	77.3*	49.7
C=CCn1c(O)c(N=Nc2ccccc2[N+](=O)[O-])c2ccccc21	46.5*	4.8	.	.	.
CCCOC(=O)CCCN1C(=O)/C(=C2\SC(=S)N(CCCC(=O)OCCC)C2=O)SC1=S	37.7*	1.9	3.1	-3.2	-10.6
O=C1C(Cl)=C(NCCN2CCOCC2)C(=O)c2ccccc21	58.8*	1.2	10.9	27.3	12.0
CN1C(=O)/C(=C/c2cccc([N+](=O)[O-])c2)C(=O)N1c1ccccc1	44.8*	0.1	-0.6	-6.5	7.0
Cc1[nH]n(-c2ccccc2)c(=O)c1-c1ccccc1	12.4	-3.3	2.2	5.2	4.9
SMILES	SENP8 block-1	SENP1 FRET inh	SENP8 block-2	SENP6 inh	SENP7 block
Nc1cc2nsnc2cc1Br	92.9*	48.4	97.2*	95.5*	95.1*
Cc1ccc(NS(=O)(=O)c2cc([N+](=O)[O-])ccc2NNC(=S)Nc2cc(C)ccc2C)c(C)c1	33.4	61.9*	-1.2	8.1	5.2
Cc1cc(C(=O)N2CCC2(C)C(=O)NCc2cccc3ccccc23)nn1C (stereo not drawn)	0.5	1.6	.	.	.
C#CCNC(=O)C[C@@H]1C[C@@]2(C(=O)OCC)CCCC=C2N(CCC2=CCCCC2)C1=O	21.1	3.2	.	.	.
COc1ccc(Cn2c(-c3ccccc3C)nc3c(c(=O)c4ccccc4n3C)c2=O)cc1	24.9	2.8	-0.1	10.8	-4.1
Cc1cc(C)c(C(=O)COC(=O)[C@H](C)Nc2ccc(C(F)(F)F)cc2[N+](=O)[O-])c(C)c1	14.2	0.0	-3.4	-1.3	-0.7
Cn1c(NNC(=O)c2ccccc2F)cc(=O)n(C)c1=O	22.8	-135.5	-7.0	-2.0	-1.7
C=CCN1C(=O)N/C(=C/c2ccc(C)o2)C1=O	-49.5	-4.9	3.4	10.7	6.6
Cc1ccc(S(=O)(=O)/N=C2\C=C(Nc3cccc(C(=O)O)c3)C(=O)c3ccccc32)cc1	83.1*	-1.2	92.9*	91.1*	63.5*
COC(=O)c1sccc1NC(=O)c1cccc(OC)c1	17.4	2.9	-8.5	-4.4	-11.3
CCCC(=O)Nc1ccc(-c2csc(-c3cccnc3)n2)cc1	-113.2	1.8	-13.8	8.6	-15.2
Cc1cccc(C)c1NC(=O)CN1C(=O)COc2ccccc21	0.6	0.3	-10.4	-0.9	2.3
O=c1[nH]c(Nc2ccccn2)cc2ccccc12	-499.3	-68.6	87.2*	91.2*	93.4*
COc1cccc(C(c2c(C)[nH]n(-c3ccccc3)c2=O)c2c(C)[nH]n(-c3ccccc3)c2=O)c1OC	73.4*	1.6	5.7	15.2	39.4
COc1ccc(NC(=O)N(C)[C@H]2C[C@H]3c4[nH]c5ccccc5c4CCN3C(=O)[C@H]2CO)cc1	-99.0	-23.5	.	.	.
Cc1ccc(Nc2c([N+](=O)[O-])ccc3c2=NC2(CCCCC2)N=3)cc1	44.1*	5.6	6.8	22.8	0.2
Cc1ccc(C(=O)COC(=O)c2cccc(O)c2)s1	-4.2	0.7	83.2*	93.2*	95.1*
O=C1C(=O)c2cccnc2-c2ncccc21	110.3*	29.2*	.	.	.
COc1ccc(C2C(C#N)=C(/N=C/N3CCN(C)CC3)OC3=C2C(=O)CC(C)(C)C3)cc1OC (stereo not drawn)	5.4	-0.2	-7.4	-27.1	50.3*
COC(=O)c1cc2c(n1S(=O)(=O)c1ccc(C)cc1)C(=O)C(=O)c1[nH]cc(C(=O)OCc3ccccc3)c1-2	108.4*	0.2	.	.	.
COc1ccc(C(=O)c2coc3c2C(=O)C(=O)c2ccccc2-3)cc1	82.9*	1.5	3.7	30.5	5.8
O=C(Nc1ccc(S(=O)(=O)N2CCCCC2)cc1)c1ccc(CN2CCc3ccccc3C2)cc1	53.1*	2.1	1.4	2.6	-6.1
COc1ccc(Oc2c(OC)cc(NCc3ccc(CN)cc3)c3ncccc23)cc1	-124.7	-31.7	.	.	.
CCOc1cc(/C=N/NC(=O)C(N)=O)cc(Br)c1O	9.6	0.4	4.9	-3.5	-0.9
CN(C)C(=O)COc1ncnc2sc(-c3ccccc3)cc12	-19.7	-10.2	1.9	2.9	-0.4
Cc1cc(C)n(-c2ccc(C(=O)Nc3nc4ccccc4s3)cc2)n1	-299.9	4.1	-8.0	21.7	29.3
O=C1CC(c2ccccc2)=C(c2ccccc2)C1c1ccccc1 (stereo not drawn)	10.6	1.5	.	.	.
Cc1cccc(C)c1-n1nnnc1-c1nc2cc(Br)ccc2[nH]c1=O	-44.0	-25.7	.	.	.
